Measurements taken from ChEMBL document CHEMBL1138002, “Synthesis and biological evaluation of thiazolidine-2,4-dione and 2,4-thione derivatives as inhibitors of translation initiation” (2004).

What was measured:
Format in all cases: functional
[1] = test system: A549; assay: Inhibition of human lung cancer cell line (A549) growth by 50% in sulforhodamine-B assay
Method in brief: (§1)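 Human A549 lung cancer cells; growth inhibition read by sulforhodamine B assay, staining cellular protein content. GI50 taken as concentration needed to inhibit 50% of cell proliferation. DMSO negative control, troglitazone (TRO) positive control; mean ± SD from three determinations.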

[2] = Ratio of intensity of phosphorylation of phosphorylated eIF2a to the intensity of the total eIF2a was determined
Method in brief: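 Cells exposed to drug at 5 µM; extracts analysed by Western blot with phospho-Ser51-specific rabbit anti-eIF2a and mouse monoclonal total eIF2a antibodies, quantified by infrared imaging. Phospho/total eIF2a intensity ratio normalized to DMSO; TRO positive, DMSO negative control; mean ± SD of three determinations.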

[3] = test system: A549; assay: Inhibition of human lung cancer cell line (A549) by 50% in sulforhodamine B assay; method in brief: as §1

Row | Structure (SMILES) | GI50 [1] | Ratio [2] | GI50 [3]
1 | O=C1NC(=O)/C(=C/c2cc(Cl)ccc2OCc2ccccc2)S1 | 5 µM | 4.52 | 
2 | O=C1NC(=S)SC1Cc1cc(Cl)ccc1OCc1ccccc1 (stereo not given) | 29 µM | 1.25 | 
3 | O=C1NC(=S)S/C1=C\c1cc(N2CCCCC2)ccc1OCc1ccccc1 | 3 µM | 0.75 | 
4 | O=C1NC(=S)S/C1=C\c1cc(Br)ccc1OCc1ccccc1 | 7 µM | 1.4 | 
5 | O=C1NC(=O)/C(=C/c2cc(-c3ccccc3)ccc2OCc2ccccc2)S1 | 2 µM | 0.76 | 
6 | Cc1c(C)c2c(c(C)c1O)CCC(C)(COc1ccc(CC3SC(=O)NC3=O)cc1)O2 (stereo not given) [TROGLITAZONE] |  | 2.12 | 15 µM
7 | CC(C)(C)c1ccc(OCc2ccccc2)c(/C=C2\SC(=S)NC2=O)c1 | 7 µM | 1.97 | 
8 | COc1ccc(OCc2ccccc2)c(/C=C2\SC(=O)NC2=O)c1 | 14 µM | 0.98 | 
9 | CC(C)(C)c1ccc(OCc2ccccc2)c(/C=C2\SC(=O)NC2=O)c1 | 2 µM | 6.98 | 
10 | O=C1NC(=S)S/C1=C\c1cc(-c2ccccc2)ccc1OCc1ccccc1 | 4 µM | 2.35 | 
11 | O=C1NC(=O)/C(=C/c2cc(Br)ccc2OCc2ccccc2)S1 | 5 µM | 4.05 | 
12 | O=C1NC(=O)/C(=C/c2ccccc2OCc2ccccc2)S1 | 35 µM | 0.92 | 
13 | O=C1NC(=S)S/C1=C\c1cc(F)ccc1OCc1ccccc1 | 9 µM | 5.02 | 
14 | CC(C)(C)c1ccc(-c2ccc(OCc3ccccc3)c(/C=C3\SC(=S)NC3=O)c2)cc1 | 2 µM | 1.37 | 
15 | O=C1NC(=O)/C(=C/c2cc(F)ccc2OCc2ccccc2)S1 | 4 µM | 0.72 | 
16 | CC(C)(C)c1ccc(OCc2ccccc2)c(CC2SC(=O)NC2=O)c1 (stereo not given) |  | 0.79 | 12 µM
17 | O=C1NC(=S)S/C1=C\c1cc(Cl)ccc1OCc1ccccc1 | 5 µM | 1.76 | 
18 | O=C1NC(=S)S/C1=C\c1ccccc1OCc1ccccc1 | 13 µM | 1.17 | 
19 | Cc1ccc(OCc2ccccc2)c(/C=C2\SC(=O)NC2=O)c1 | 8 µM | 1.94 | 
20 | O=C1NC(=S)S/C1=C\c1cc(N2CCOCC2)ccc1OCc1ccccc1 | 5 µM | 0.92 | 
21 | O=C1NC(=S)S/C1=C\c1cc([N+](=O)[O-])ccc1OCc1ccccc1 | 5 µM | 3.49 | 
22 | O=C1NC(=O)/C(=C/c2cc([N+](=O)[O-])ccc2OCc2ccccc2)S1 | 14 µM | 0.89 | 
23 | CC(C)(C)c1ccc(-c2ccc(OCc3ccccc3)c(/C=C3\SC(=O)NC3=O)c2)cc1 | 2 µM | 1.16 | 
24 | COc1ccc(OCc2ccccc2)c(/C=C2\SC(=S)NC2=O)c1 | 7 µM | 0.94 | 
25 | Cc1ccc(OCc2ccccc2)c(/C=C2\SC(=S)NC2=O)c1 | 6 µM | 4.15 | 
